What was measured:
Homo sapiens [1] = species: Homo sapiens; assay: Cytotoxicity against the cancer cell lines renal SN12C; type: functional
In short: (§1)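 Human tumor cell line panel (about 55 lines) exposed to compound across 10^-4 to 10^-8 M. GI50 is the concentration giving 50% growth inhibition; values outside the range are set to the range limits.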

Homo sapiens [2] = species: Homo sapiens; assay: Cytotoxicity against the cancer cell lines prostate DU-145; type: functional; in short: as §1
Homo sapiens [3] = species: Homo sapiens; assay: Cytotoxicity against the cancer cell lines ovarian OVCAR-3; type: functional; in short: as §1
Homo sapiens [4] = species: Homo sapiens; assay: Cytotoxicity against the cancer cell lines CNS SF-539; type: functional; in short: as §1
Homo sapiens [5] = species: Homo sapiens; assay: Cytotoxicity against the cancer cell lines colon HCT116; type: functional; in short: as §1
Homo sapiens [6] = species: Homo sapiens; assay: Cytotoxicity against the cancer cell lines breast MDA-MB-435; type: functional; in short: as §1
Tubulin = Tubulin (Bos taurus, UniProt Q6B856+Q862L2+Q862F3); assay: Inhibition of tubulin polymerization measured at 12 uM tubulin concentration.; type: protein assay
In short: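 Bovine brain tubulin, electrophoretically homogeneous, at 1.2 mg/mL (12 μM), preincubated at 26 °C with varying compound concentrations (up to 40 μM), then chilled on ice before GTP was added. Polymerization at 26 °C followed by turbidity at 350 nm, with extent read at 20 min. IC50 determined graphically from at least two independent assays.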

Homo sapiens [7] = species: Homo sapiens; assay: Cytotoxicity against the cancer cell lines melanoma UACC-62; type: functional; in short: as §1
Homo sapiens [8] = species: Homo sapiens; assay: Cytotoxicity against the cancer cell lines lung HOP-62; type: functional; in short: as §1

Structure (SMILES)	GI50 (Homo sapiens [1]) [µM]	GI50 (Homo sapiens [2]) [µM]	GI50 (Homo sapiens [3]) [µM]	GI50 (Homo sapiens [4]) [µM]	GI50 (Homo sapiens [5]) [µM]	GI50 (Homo sapiens [6]) [µM]	IC50 (Tubulin) [µM]	GI50 (Homo sapiens [7]) [µM]	GI50 (Homo sapiens [8]) [µM]
C[C@]12CC[C@@H]3c4cc(/C=N/CCO)c(O)cc4CC[C@H]3[C@@H]1CC[C@@H]2O	18	20	19	13	11	17	> 40	16	23
COc1cc2c(cc1O)CC[C@@H]1[C@@H]2CC[C@]2(C)[C@@H](O)CC[C@@H]12 [2-METHOXYESTRADIOL]	0.95	1.8	0.21	0.32	0.47	0.08	4.7	0.36	0.7
COc1cc(/C=C/c2cc3c(cc2O)CC[C@@H]2[C@@H]3CC[C@]3(C)[C@@H](O)CC[C@@H]23)cc(OC)c1OC	2.4	2.8	3.2	2	3.2	4.4	> 40	2.7	3.6
C[C@]12CC[C@@H]3c4cc(C#N)c(O)cc4CC[C@H]3[C@@H]1CC[C@@H]2O	48	34	> 100	> 100	> 100	> 100	> 40	6.1	56
CC#Cc1cc2c(cc1O)CC[C@@H]1[C@@H]2CC[C@]2(C)[C@@H](O)CC[C@@H]12	6.9	3.6	0.34	0.95	0.48	0.13	4.9	0.5	1.7
C#Cc1cc2c(cc1O)CC[C@@H]1[C@@H]2CC[C@]2(C)[C@@H](O)CC[C@@H]12	6.4	10	3.8	2.3	3.9	2.2	13	4.8	6.2
CN(C)CC/N=C/c1cc2c(cc1O)CC[C@@H]1[C@@H]2CC[C@]2(C)[C@@H](O)CC[C@@H]12	22	22	21	22	15	19	> 40	17	19
C[C@]12CC[C@@H]3c4cc(C#Cc5ccccc5)c(O)cc4CC[C@H]3[C@@H]1CC[C@@H]2O	11	16	14	16	14	16	> 40	12	14
C[C@]12CC[C@@H]3c4cc(/C=C/CO)c(O)cc4CC[C@H]3[C@@H]1CC[C@@H]2O	6.2	0.9	5.3	0.25	0.47	0.052	6.3	0.47	5.5
C[C@]12CC[C@@H]3c4cc(OCCO)c(O)cc4CC[C@H]3[C@@H]1CC[C@@H]2O	19	16	8.7	11	15	16	9.6	13	18

Source: ChEMBL document CHEMBL1135629, “The effect of exchanging various substituents at the 2-position of 2-methoxyestradiol on cytotoxicity in human cancer cell cultures and inhibition of tubulin polymerization” (J Med Chem, 2002)
